# Compound activity deposited in PubChem by several laboratories.
# CCR6 antag: antagonists of human CCR6 receptor; CHO-K1 CCR6 PathHunter beta-arrestin, luminescence, CCL20-stimulated; actives 0.49% (n = 340,000); inhibition, % at 20 µM; P51684;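 active means compounds whose inhibition of the agonist-driven luminescence signal at 20 µM reaches about 50%, limit read from the data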;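 further: cells stimulated with CCL20 at 14 nM final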
# APJ agonist: activates the human apelin receptor APJ. P35414. CHO-K1 APJ PathHunter beta-arrestin, luminescence; 0% DMSO wells, 100% apelin. activation, % at 20 µM. actives 0.11% (n = 330,000). AID 2520;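 active means activation more than six SD over the plate average, tested at 20 µM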
# Target sequence (P35414 whole entry, looked up): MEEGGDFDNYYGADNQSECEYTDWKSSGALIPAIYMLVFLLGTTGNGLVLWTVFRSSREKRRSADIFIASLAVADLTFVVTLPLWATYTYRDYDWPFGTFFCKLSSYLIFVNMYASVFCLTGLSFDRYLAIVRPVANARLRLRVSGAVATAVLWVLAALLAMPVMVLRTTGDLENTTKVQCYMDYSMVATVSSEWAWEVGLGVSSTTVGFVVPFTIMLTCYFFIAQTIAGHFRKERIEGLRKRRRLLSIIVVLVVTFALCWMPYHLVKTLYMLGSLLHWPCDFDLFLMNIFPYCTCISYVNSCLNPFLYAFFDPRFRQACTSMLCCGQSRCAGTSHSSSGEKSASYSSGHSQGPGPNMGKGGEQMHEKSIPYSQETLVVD
#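 Assay system: CHO-K1 APJ beta-arrestin complementation cell line / Compound: single test compound dose, 20 µM final, 1% DMSO / Times: overnight seeding, 90 min compound at 25 °C, 1 h detection / Technique: beta-gal luminescence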
# CXCR6 inh: blocks human CXCR6 beta-arrestin recruitment; O00574; CHO-K1 PathHunter CXCR6 beta-arrestin, luminescence; inhibition, % at 20 µM; actives 0.36% (n = 360,000); AID 602244; in the data active means inhibition above about 34%, passing the limit was not always enough;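 further: antagonist mode with CXCL16 agonist at 10 nM final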
# EBI2 block: antagonists of human EBI2 receptor; P32249; EBI2 beta-arrestin recruitment, luminescence, 7a,25-OHC stimulated; inhibition, % at 5 µM; actives 0.81% (n = 360,000); AID 651636; in the data active means inhibition above about 38%;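 further: enzyme fragment complementation signal reports receptor beta-arrestin coupling in cells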
# APJ antagonist: antagonists of human APJ apelin receptor | CHO-K1 APJ beta-arrestin complementation, luminescence | actives 0.32% (n = 330,000) | AID 2521 | inhibition, % at 20 µM | P35414;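 active means inhibition above about 40% at 20 µM, limit read from the data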;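 further: cells challenged with 10 nM apelin-13 agonist together with compound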
# HTR2A ag: mouse HTR2A agonism via beta-arrestin recruitment | AID 624169 | P35363 | activation, % at 7.6 µM | CHO-K1 mHTR2A beta-arrestin complementation, luminescence; percent of 30 µM serotonin response | actives 0.66% (n = 360,000);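 active means activation above a run cutoff, the mean activation of all tested compounds plus 3 SD, cut at about 14% in these data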
# EBI2 conf: confirmation of human EBI2 receptor antagonists. inhibition, % at 5 µM. actives 29% (n = 2,400). EBI2 beta-arrestin luminescence, 7a,25-OHC antagonism. AID 651997. shares compounds with EBI2 block;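 active means inhibition of at least 50%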
# EBI2 agonist: EBI2 agonism counter-screen; shares compounds with EBI2 block; EBI2-expressing cells, agonist mode, luminescence, 60 min; 0% vehicle, 100% 7α,25-dihydroxycholesterol control; activation, % at 5 µM; 2,400 tested, under 10 active;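 active means activation of at least 50%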
# bGal counter: beta-galactosidase inhibition counter-screen | AID 652176 | inhibition, % at 5 µM | shares compounds with EBI2 block | purified beta-galactosidase, luminescent Galacton Star, 15 min | actives 1% (n = 2,400);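 active means replicate-average signal at least 3 plate SD below neutral wells, shown as high inhibition, flagging enzyme-inhibiting false positives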;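 further: higher means stronger loss of beta-gal luminescence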
# Numbers stand for hits; n = inactive; x = no result shown. Most compounds without a hit are left out; they make up all but 2.2% or so of the library.
SMILES,CCR6 antag,APJ agonist,CXCR6 inh,EBI2 block,APJ antagonist,HTR2A ag,EBI2 conf,EBI2 agonist,bGal counter
OC(COCc1ccccc1)CN1CCN(Cc2ccc3c(c2)OCO3)CC1 (stereo not given),n,n,n,n,n,n,x,x,x
COC(=O)[C@]12CCCCC=C1N(Cc1cccc3ccccc13)C(=O)[C@H](CC(=O)NCC1CCCCC1)C2,x,x,n,n,x,n,x,x,x
Cc1cc(C)n(-c2ccc(C(=O)N3CCN(S(=O)(=O)c4ccc(Br)cc4Cl)CC3)cc2)n1,x,x,n,92,x,n,65,n,n
CCCCn1nnnc1C(c1ccccc1OC(F)(F)F)N1CCN(C/C=C/c2ccccc2)CC1 (stereo not given),x,x,n,68,x,n,58,n,n
O=C(/C=C/c1ccc(F)cc1)N1CCN(c2ccccn2)CC1,n,n,n,90.8,n,n,81.0,n,n
O=C(NCc1ccc(Cl)cc1)c1ccc(S(=O)(=O)N2CCCCC2)cc1,n,n,n,49,n,n,n,n,n
COc1ccc(NC(=O)CC(C)C)c([N+](=O)[O-])c1,n,n,n,n,n,n,x,x,x
Cc1cc(C)n2c(Nc3c(C)cccc3C)c(-c3cccnc3)nc2n1,x,x,n,n,x,n,x,x,x
CCCCN=c1sc(C(=O)OC)cc(=O)n1CCCC,n,n,n,n,n,n,x,x,x
COc1ccc(/C=C2\SC(N3CCCCC3)=NC2=O)cc1,n,n,n,54,n,n,n,n,n
O=C(COc1ccc(Br)cc1)N1CCN(S(=O)(=O)/C=C/c2ccccc2)CC1,n,n,n,92,n,n,86,n,n
COC(=O)c1ccc(Oc2ccc(S(=O)(=O)N3CCCCC3)cc2N)cc1,n,n,n,35,n,n,n,n,n
c1ccc2[nH]c(NN=C3CCCCCC3)nc2c1,n,n,n,n,n,n,x,x,x
CCCCNC(=O)C(NC(=O)c1cccnc1OC)C(=O)c1ccccc1 (stereo not given),x,x,x,n,x,n,x,x,x
O=C(NCc1ccc(Cl)cc1)C1CCN(S(=O)(=O)c2ccc(F)cc2)CC1,n,n,n,51,n,n,n,n,n
O=C(Cc1ccccc1F)Nc1cc(S(=O)(=O)N2CCCCC2)ccc1N1CCOCC1,x,x,n,n,x,n,x,x,x
CC(=O)Nc1nc(-c2ccc([N+](=O)[O-])cc2)cs1,n,n,n,n,n,n,x,x,x
Cc1ccc(S(=O)(=O)CC(=O)N2CCCC2)cc1,n,n,n,n,n,n,x,x,x
CCN1CCN(C(=O)/C=C/c2ccc(C)cc2)CC1,n,n,n,95,n,n,84,n,n
COc1ccc2nc(Cl)c(C=O)c(N3CCOCC3)c2c1,x,x,n,n,x,n,x,x,x
Cc1cnc(-c2nc3ccccc3n2C(C(=O)NC(C)(C)C)c2ccccc2)cn1 (stereo not given),x,x,x,n,x,n,x,x,x
c1ccc(-c2csc(Nc3ccc4c(c3)OCO4)n2)cc1,x,x,n,44,x,n,n,n,n
C[N+](C)(C)CCN1CCc2ccccc21,x,x,n,n,x,n,x,x,x
CC(=O)c1cc2cccc(OC3(C)CCN(Cc4ccc(-c5ccccn5)cc4)C3)c2o1 (stereo not given),x,x,n,n,x,n,x,x,x
COc1ccccc1Cc1c(-c2ccc(C#N)cc2)nc2c3ccccc3ccn12,x,x,n,43,x,n,n,n,n
COc1ccc([C@H]2C[C@H](O)[C@@H](n3cc(COC(=O)c4ccccc4)nn3)CN2CC2CCCCC2)cc1,x,x,n,n,x,n,x,x,x
CC(=O)c1ccc(Nc2ccc(-c3ccccc3F)nn2)cc1,n,n,n,42,n,n,n,n,n
COc1ccc(OCc2nnc(SCC(=O)N3C(C)CCCC3C)o2)cc1 (stereo not given),n,n,n,46,n,n,n,n,n
